Test results reported in ChEMBL document CHEMBL1153968, “Discovery of 5-pyrrolopyridinyl-2-thiophenecarboxamides as potent AKT kinase inhibitors” (Bioorg Med Chem Lett, 2009).

Experiments:
[1] = molecular target: RAC-alpha serine/threonine-protein kinase (Homo sapiens, UniProt P31749); test: Inhibition of AKT1
How it was run: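 AKT1 enzyme IC50 from the standard high-throughput AKT enzyme assay.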

[2] = Inhibition of AKT-mediated GSK3-beta phosphorylation in human BT474 cells by mechanistic assay; assay type: cell-based; details: BT-474
How it was run: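 Cellular mechanistic assay in BT474 cells measuring inhibition of GSK3β phosphorylation, reported as IC50.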

[3] = molecular target: RAC-gamma serine/threonine-protein kinase (Homo sapiens, UniProt Q9Y243); test: Inhibition of AKT3
RAC-gamma serine/threonine-protein kinase, sequence (Q9Y243 whole entry): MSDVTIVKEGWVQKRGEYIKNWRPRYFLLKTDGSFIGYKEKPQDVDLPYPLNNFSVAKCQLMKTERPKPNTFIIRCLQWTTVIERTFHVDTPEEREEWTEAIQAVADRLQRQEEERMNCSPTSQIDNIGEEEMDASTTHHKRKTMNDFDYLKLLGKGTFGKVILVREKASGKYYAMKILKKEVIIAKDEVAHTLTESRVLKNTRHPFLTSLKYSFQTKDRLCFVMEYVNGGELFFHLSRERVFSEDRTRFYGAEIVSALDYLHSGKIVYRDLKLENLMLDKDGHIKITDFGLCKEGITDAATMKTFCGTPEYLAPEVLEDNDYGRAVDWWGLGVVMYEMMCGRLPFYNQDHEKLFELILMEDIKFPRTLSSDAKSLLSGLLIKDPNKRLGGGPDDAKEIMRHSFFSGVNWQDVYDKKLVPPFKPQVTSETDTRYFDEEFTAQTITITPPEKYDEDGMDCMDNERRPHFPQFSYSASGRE

BT-474 = test: Cytotoxicity against human BT474 cells; assay type: functional, cell-based
How it was run: (§1)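 Inhibition of cell proliferation, reported as IC50. AKT-sensitive lines were BT474 and LNCaP; HFF was the non-tumour-derived line.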

LNCaP = test: Cytotoxicity against human LNCAP cells; assay type: functional, cell-based; how it was run: as §1
HFF = test: Cytotoxicity against human HFF cells; assay type: cell-based; how it was run: as §1
[4] = Cmax in rat at 2 mg/kg, iv after 24 hrs; assay type: ADME, organism-based; design: dose 2 mg/kg, route intravenous; details: in vivo
How it was run: (§2)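 iv/po crossover pharmacokinetic study in conscious male rats, n = 3. Dosing was 2 mg/kg iv and 10 mg/kg po.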

[5] = Clearance in rat at 2 mg/kg, iv after 24 hrs; assay type: ADME, organism-based; design: dose 2 mg/kg, route intravenous; details: in vivo; how it was run: as §2
[6] = Half life in rat at 2 mg/kg, iv after 24 hrs; assay type: ADME, organism-based; design: dose 2 mg/kg, route intravenous; details: in vivo; how it was run: as §2
[7] = (§3) AUC (0 to t) in rat at 2 mg/kg, iv after 24 hrs; assay type: ADME, organism-based, Plasma; design: time < 24 hr, dose 2 mg/kg, route intravenous; details: plasma; how it was run: as §2
[8] = Cmax in rat at 10 mg/kg, po after 24 hrs; assay type: ADME, organism-based; design: dose 10 mg/kg, route oral; details: in vivo; how it was run: as §2
[9] = Half life in rat at 10 mg/kg, po after 24 hrs; assay type: ADME, organism-based; design: dose 10 mg/kg, route oral; details: in vivo; how it was run: as §2
[10] = (§4) AUC (0 to t) in rat at 10 mg/kg, po after 24 hrs; assay type: ADME, organism-based, Plasma; design: time < 24 hr, dose 10 mg/kg, route oral; details: plasma; how it was run: as §2
[11] = (§5) Oral bioavailability in rat at 10 mg/kg after 24 hrs; assay type: ADME, organism-based; details: in vivo; how it was run: as §2
Rattus norvegicus [12] = test: as §3; assay type: ADME, organism-based, Plasma; design: time < 24 hr, dose 2 mg/kg, route intravenous; details: in vivo, 24 h; how it was run: as §2
Rattus norvegicus [13] = test: as §4; assay type: ADME, organism-based, Plasma; design: time < 24 hr, dose 10 mg/kg, route oral; details: in vivo, 24 h; how it was run: as §2
Rattus norvegicus [14] = test: as §5; assay type: ADME, organism-based; details: in vivo, 24 h; how it was run: as §2
Mus musculus = test: Inhibition of GSK3-beta phosphorylation in human BT474 xenografted ip dosed mouse after 4 hrs administered once relative to control; assay type: functional, organism-based
How it was run: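 BT474 tumour-bearing xenograft mice received a single ip injection at 6.25, 12.5 or 25 mg/kg. Vehicle was 5% dextrose, pH 4.0. Tumours were harvested 4 h post-dose and pGSK3β levels compared with the vehicle group.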

[15] = molecular target: Protein kinase C alpha type (Homo sapiens, UniProt P17252); test: Inhibition of PKCalpha
[16] = molecular target: Glycogen synthase kinase-3 beta (Homo sapiens, UniProt P49841); test: Inhibition of GSK3-beta
Glycogen synthase kinase-3 beta, sequence (P49841 whole entry): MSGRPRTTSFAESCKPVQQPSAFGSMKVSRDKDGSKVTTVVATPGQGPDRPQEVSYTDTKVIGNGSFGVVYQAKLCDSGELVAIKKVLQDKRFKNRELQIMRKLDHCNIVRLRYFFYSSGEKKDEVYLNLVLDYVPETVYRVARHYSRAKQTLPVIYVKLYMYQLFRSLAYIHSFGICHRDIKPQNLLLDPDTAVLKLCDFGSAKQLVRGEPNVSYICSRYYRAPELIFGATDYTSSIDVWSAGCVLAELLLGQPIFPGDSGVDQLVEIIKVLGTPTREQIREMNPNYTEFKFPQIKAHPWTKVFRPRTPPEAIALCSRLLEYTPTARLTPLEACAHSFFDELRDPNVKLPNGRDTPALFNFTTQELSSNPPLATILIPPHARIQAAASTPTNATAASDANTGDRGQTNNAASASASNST

[17] = molecular target: MAP kinase-activated protein kinase 2 (Homo sapiens, UniProt P49137); test: Inhibition of MAPKAPK2
MAP kinase-activated protein kinase 2, sequence (P49137 whole entry): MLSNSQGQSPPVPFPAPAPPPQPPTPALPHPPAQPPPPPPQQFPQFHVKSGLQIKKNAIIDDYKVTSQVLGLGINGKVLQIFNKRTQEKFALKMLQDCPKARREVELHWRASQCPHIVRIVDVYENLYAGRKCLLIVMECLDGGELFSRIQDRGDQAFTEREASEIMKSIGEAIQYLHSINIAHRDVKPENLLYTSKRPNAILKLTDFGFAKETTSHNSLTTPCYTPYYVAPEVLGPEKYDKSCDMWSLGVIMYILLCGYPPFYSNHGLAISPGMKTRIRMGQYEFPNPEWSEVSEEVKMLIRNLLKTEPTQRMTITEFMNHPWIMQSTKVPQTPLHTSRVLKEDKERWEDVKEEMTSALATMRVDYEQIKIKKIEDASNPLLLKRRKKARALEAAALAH

[18] = molecular target: Serine/threonine-protein kinase pim-1 (Homo sapiens, UniProt P11309); test: Inhibition of PIM1
Serine/threonine-protein kinase pim-1, sequence (P11309 whole entry): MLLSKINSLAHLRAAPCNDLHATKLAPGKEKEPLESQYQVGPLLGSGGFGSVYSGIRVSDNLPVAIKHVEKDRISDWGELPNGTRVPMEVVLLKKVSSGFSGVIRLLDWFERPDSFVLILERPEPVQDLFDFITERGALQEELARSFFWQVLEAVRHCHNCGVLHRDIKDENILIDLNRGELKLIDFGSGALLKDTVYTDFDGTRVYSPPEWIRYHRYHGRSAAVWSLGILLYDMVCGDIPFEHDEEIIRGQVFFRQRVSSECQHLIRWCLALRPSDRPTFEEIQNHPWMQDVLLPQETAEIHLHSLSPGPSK

[19] = molecular target: Epidermal growth factor receptor (Homo sapiens, UniProt P00533)
Epidermal growth factor receptor, sequence (P00533 whole entry): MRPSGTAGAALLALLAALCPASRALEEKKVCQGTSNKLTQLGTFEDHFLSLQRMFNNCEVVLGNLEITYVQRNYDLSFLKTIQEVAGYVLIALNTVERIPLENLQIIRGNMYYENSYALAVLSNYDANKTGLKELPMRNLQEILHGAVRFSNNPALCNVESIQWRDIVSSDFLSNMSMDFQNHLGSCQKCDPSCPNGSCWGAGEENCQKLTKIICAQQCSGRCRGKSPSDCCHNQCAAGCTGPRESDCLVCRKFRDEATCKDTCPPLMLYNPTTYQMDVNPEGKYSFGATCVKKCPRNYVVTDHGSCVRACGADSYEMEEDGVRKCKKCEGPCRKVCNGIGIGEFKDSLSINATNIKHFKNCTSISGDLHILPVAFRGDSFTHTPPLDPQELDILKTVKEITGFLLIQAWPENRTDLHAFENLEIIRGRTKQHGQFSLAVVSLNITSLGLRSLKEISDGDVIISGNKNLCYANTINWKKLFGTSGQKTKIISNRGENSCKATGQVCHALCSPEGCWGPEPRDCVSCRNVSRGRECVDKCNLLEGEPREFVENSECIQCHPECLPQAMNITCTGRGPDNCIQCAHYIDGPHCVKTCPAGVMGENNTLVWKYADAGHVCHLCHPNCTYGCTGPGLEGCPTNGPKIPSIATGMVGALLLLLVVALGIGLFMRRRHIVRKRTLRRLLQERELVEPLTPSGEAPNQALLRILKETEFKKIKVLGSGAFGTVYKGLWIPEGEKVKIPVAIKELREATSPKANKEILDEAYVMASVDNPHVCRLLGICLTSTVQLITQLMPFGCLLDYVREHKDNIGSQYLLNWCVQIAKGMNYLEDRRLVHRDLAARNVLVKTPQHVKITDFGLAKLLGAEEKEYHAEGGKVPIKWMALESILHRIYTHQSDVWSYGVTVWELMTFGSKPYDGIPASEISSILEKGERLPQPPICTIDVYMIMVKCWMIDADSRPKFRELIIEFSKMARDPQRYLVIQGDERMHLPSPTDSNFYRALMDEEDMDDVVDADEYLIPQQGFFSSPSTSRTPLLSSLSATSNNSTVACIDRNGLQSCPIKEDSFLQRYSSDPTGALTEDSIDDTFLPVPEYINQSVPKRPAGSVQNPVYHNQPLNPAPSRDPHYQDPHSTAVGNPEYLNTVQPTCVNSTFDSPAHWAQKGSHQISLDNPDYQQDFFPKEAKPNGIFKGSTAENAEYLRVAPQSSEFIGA

RAC-alpha serine/threonine-protein kinase, sequence (P31749 whole entry): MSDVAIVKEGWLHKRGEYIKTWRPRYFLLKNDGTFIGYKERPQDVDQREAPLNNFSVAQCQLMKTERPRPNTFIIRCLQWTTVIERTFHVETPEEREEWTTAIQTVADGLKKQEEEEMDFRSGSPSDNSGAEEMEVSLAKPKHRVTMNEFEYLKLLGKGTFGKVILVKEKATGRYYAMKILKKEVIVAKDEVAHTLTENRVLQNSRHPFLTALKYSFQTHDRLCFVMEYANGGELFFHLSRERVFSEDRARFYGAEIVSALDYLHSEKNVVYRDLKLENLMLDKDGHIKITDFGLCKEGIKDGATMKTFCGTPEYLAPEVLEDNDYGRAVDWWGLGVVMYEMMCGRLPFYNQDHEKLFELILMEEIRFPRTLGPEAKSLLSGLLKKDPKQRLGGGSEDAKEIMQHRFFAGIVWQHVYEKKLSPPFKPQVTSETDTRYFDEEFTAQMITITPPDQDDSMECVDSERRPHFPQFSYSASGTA

Row | SMILES | IC50 [1] [nM] | Ki [1] [nM] | IC50 [2] [nM] | IC50 [3] [nM] | IC50 (BT-474) [nM] | IC50 (LNCaP) [nM] | IC50 (HFF) [nM] | further results
1 | NCC(NC(=O)c1cc(Br)c(-c2ccnc3[nH]ccc23)s1)c1ccccc1 (racemic) | 8 | 20 | 500 | 20 | 4000 | 750 | 1200 | Cmax [4]: 1800 ng/mL; clearance [5]: 16.7 mL/min/kg; half-life [6]: 3.6 h; AUC(0-t) at 24 h [7]: 3250 ng·h/mL; Cmax [8]: 550 ng/mL; half-life [9]: 4.1 h; AUC(0-t) at 24 h [10]: 3400 ng·h/mL; bioavailability [11]: 32%
2 | CNCC(NC(=O)c1cc(Br)c(-c2ccnc3[nH]ccc23)s1)c1ccccc1 (stereo unspecified) | 3 | – | 780 | – | – | – | – | –
3 | NCCCC(NC(=O)c1cc(Br)c(-c2ccnc3[nH]ccc23)s1)c1ccccc1 (stereo unspecified) | 20 | – | 4800 | – | – | – | – | –
4 | NCC(C(=O)Nc1cc(Br)c(-c2ccnc3[nH]ccc23)s1)c1ccccc1 (stereo unspecified) | 25 | – | 4700 | – | – | – | – | –
5 | NCC(NCc1ccc(-c2ccnc3[nH]ccc23)s1)c1ccccc1 (stereo unspecified) | 100 | – | > 10000 | – | – | – | – | –
6 | NC[C@@H](Cc1ccccc1)NC(=O)c1cc(Br)c(-c2ccnc3[nH]ccc23)s1 | 32 | 20 | 6000 | 40 | 4500 | 2700 | 1900 | –
7 | NCCNC(=O)c1cc(Br)c(-c2ccnc3[nH]ccc23)s1 | 158 | – | > 10000 | – | – | – | – | –
8 | NC[C@H](CC1CCCCC1)NC(=O)c1cc(Br)c(-c2ccnc3[nH]ccc23)s1 | 1 | 0.79 | 1900 | 3 | 2600 | 440 | – | –
9 | CC(C)NCC(Cc1ccccc1)NC(=O)c1cc(Br)c(-c2ccnc3[nH]ccc23)s1 (stereo unspecified) | 10 | – | 2100 | – | – | – | – | –
10 | NC[C@H](Cc1ccncc1)NC(=O)c1cc(Br)c(-c2ccnc3[nH]ccc23)s1 | – | 2 | 1900 | – | 2300 | 750 | 3600 | –
11 | NCC(NC(=O)c1cc(-c2c[nH]c3ncccc23)cs1)c1ccccc1 (stereo unspecified) | 25 | – | 1100 | – | – | – | – | –
12 | NCC(NC(=O)c1cc(-c2ccnc3[nH]ccc23)cs1)c1ccccc1 (stereo unspecified) | 40 | – | 1000 | – | – | – | – | –
13 | NCC(NC(=O)c1cc(-c2cn[nH]c2)c(-c2ccnc3[nH]ccc23)s1)c1ccccc1 (stereo unspecified) | 63 | – | 2500 | – | – | – | – | –
14 | NCC(C(=O)Nc1ccc(-c2ccnc3[nH]ccc23)s1)c1ccccc1 (stereo unspecified) | 3 | – | 560 | – | – | – | – | –
15 | NCCC(NC(=O)c1cc(Br)c(-c2ccnc3[nH]ccc23)s1)c1ccccc1 (stereo unspecified) | 8 | – | 1500 | – | – | – | – | –
16 | CN(C)CC(NC(=O)c1cc(Br)c(-c2ccnc3[nH]ccc23)s1)c1ccccc1 (stereo unspecified) | 20 | – | > 10000 | – | – | – | – | –
17 | NC[C@H](Cc1ccc(C(F)(F)F)cc1)NC(=O)c1cc(Br)c(-c2ccnc3[nH]ccc23)s1 | 2 | 2 | 2000 | 3 | 1200 | 440 | 1300 | –
18 | NCC(NC(=O)c1cc(-c2ccccc2)c(-c2ccnc3[nH]ccc23)s1)c1ccccc1 (stereo unspecified) | 50 | – | 10000 | – | – | – | – | –
19 | COc1ccc(C[C@@H](CN)NC(=O)c2cc(Br)c(-c3ccnc4[nH]ccc34)s2)cc1 | 3 | 5 | 1000 | 2 | 1900 | 720 | 890 | –
20 | NCC(CNc1ccc(-c2ccnc3[nH]ccc23)s1)c1ccccc1 (stereo unspecified) | 250 | – | > 10000 | – | – | – | – | –
21 | NC(CNC(=O)c1cc(Br)c(-c2ccnc3[nH]ccc23)s1)c1ccccc1 (stereo unspecified) | 40 | – | > 10000 | – | – | – | – | –
22 | NCC(NC(=O)c1cc(C2CC2)c(-c2ccnc3[nH]ccc23)s1)c1ccccc1 (stereo unspecified) | 6 | – | 800 | – | – | – | – | –
23 | CCNCC(Cc1ccccc1)NC(=O)c1cc(Br)c(-c2ccnc3[nH]ccc23)s1 (stereo unspecified) | 4 | – | 1100 | – | – | – | – | –
24 | NCC(NC(=O)c1cc(-c2cccnc2)c(-c2ccnc3[nH]ccc23)s1)c1ccccc1 (stereo unspecified) | 63 | – | 6000 | – | – | – | – | –

Molecules with a lower IC50 [2], results first:

Row | IC50 [1] [nM] | Ki [1] [nM] | IC50 [2] [nM] | IC50 [3] [nM] | SMILES | IC50 (BT-474) [nM] | IC50 (LNCaP) [nM] | IC50 (HFF) [nM] | further results
25 | 2 | – | 260 | – | CNCC(Cc1ccccc1)NC(=O)c1cc(Br)c(-c2ccnc3[nH]ccc23)s1 (stereo unspecified) | – | – | – | –
26 | 16 | – | 240 | – | NCC(NC(=O)c1ccc(-c2c[nH]c3ncccc23)s1)c1ccccc1 (stereo unspecified) | – | – | – | –
27 | 1 | – | 220 | 2 | NC[C@H](Cc1ccccc1F)NC(=O)c1cc(Br)c(-c2ccnc3[nH]ccc23)s1 | 120 | 39 | 260 | –
28 | 6 | – | 190 | – | NCC(NC(=O)c1ccc(-c2ccnc3[nH]ccc23)s1)c1ccccc1 (stereo unspecified) | – | – | – | –
29 | 1 | 0.06 | 180 | 2 | NC[C@H](Cc1ccc(F)cc1)NC(=O)c1cc(Br)c(-c2ccnc3[nH]ccc23)s1 | 500 | 66 | 490 | –
30 | 1 | 0.1 | 170 | 1 | NC[C@H](Cc1cccc(C(F)(F)F)c1)NC(=O)c1cc(Br)c(-c2ccnc3[nH]ccc23)s1 | 60 | 78 | 530 | –
31 | 8 | – | 120 | – | Cc1cc(C(=O)NC(CN)c2ccccc2)sc1-c1ccnc2[nH]ccc12 (stereo unspecified) | – | – | – | –
32 | 1 | 0.06 | 100 | 2 | NC[C@H](Cc1ccccc1)NC(=O)c1cc(Br)c(-c2ccnc3[nH]ccc23)s1 | 230 | 21 | 90 | –
33 | 1 | 0.03 | 90 | – | NC[C@H](Cc1cccc(F)c1)NC(=O)c1cc(Br)c(-c2ccnc3[nH]ccc23)s1 | 240 | 18 | 260 | Activity (Mus musculus): Dose-dependent effect; IC50 [15]: 40 nM; IC50 [16]: 20000 nM; IC50 [17]: 2500 nM; IC50 [18]: 794 nM; IC50 [19]: 10000 nM
34 | 1 | 0.04 | 80 | 3 | NCC(Cc1ccccc1)NC(=O)c1cc(Br)c(-c2ccnc3[nH]ccc23)s1 (racemic) | 200 | 45 | 410 | Cmax [4]: 712 ng/mL; clearance [5]: 49 mL/min/kg; half-life [6]: 3.8 h; AUC (Rattus norvegicus [12]): 893 ng·h/mL; Cmax [8]: 248 ng/mL; AUC (Rattus norvegicus [13]): 664 ng·h/mL; F (Rattus norvegicus [14]): 38%
35 | 3 | 0.05 | 50 | 2 | NC[C@H](Cc1ccccc1C(F)(F)F)NC(=O)c1cc(Br)c(-c2ccnc3[nH]ccc23)s1 | 60 | 24 | 730 | –
